Measured values from article PMC11419141 (bioRxiv, 2024).
“Also recorded” adds a separate entry of the source.

Tests used:
[1] = tested on: Staphylococcus aureus subsp. aureus Rosenbach, ATCC 29213; assay: Antibacterial growth assay, S. aureus; format: cell-based; settings: for Inhibition of growth of S. aureus: at a concentration of 11.1 μM; for Antibacterial activity against S. aureus: in higher doses (100 μM)
Outline: (§1)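 A single colony was grown overnight in cation-adjusted Mueller Hinton broth at 37 °C, 250 rpm, then diluted 100-fold. Cultures were grown for 24 h at 37 °C with test compound as a 7-concentration series. A600 was read, followed by a BacTiter-Glo ATP luminescence read. % growth inhibition was normalized to vancomycin/amikacin positive controls and DMSO negative control.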

[2] = Total antioxidant capacity; settings: CUPRAC, Trolox equivalent, at any one concentration tested, n=2
Outline: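 Test compounds from DMSO stocks were dispensed acoustically as a 7-concentration series in 384-well plates. Freshly prepared Cu(II)-neocuproine reagent was added, mixed at 650 rpm for 2 min, then incubated sealed at 25 °C. A450 of the Cu(I)-neocuproine chelate was read at 1.5 h and 3 h. A Trolox standard curve was run on every plate, with values expressed as Trolox equivalents (mM). Fold over Trolox was taken as the ratio of linear-regression coefficients; n=2.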

Mycobacterium smegmatis = assay: Antibacterial growth assay, M. smegmatis; format: cell-based; settings: at a high concentration of 300 μM
Outline: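 Mycobacterium smegmatis grown in Middlebrook 7H9 with OADC at 37 °C, 250 rpm, with test compound as a 7-concentration series. A600 read at 24 h and 48 h, then an ATP luminescence read with BacTiter-Glo. % growth inhibition normalized to vancomycin/amikacin positive controls and DMSO negative control.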

[3] = tested on: Klebsiella pneumoniae subsp. pneumoniae, ATCC 27736; assay: Antibacterial growth assay, K. pneumoniae; format: cell-based; settings: at a concentration of 300 μM
Outline: as §1

TZM-bl cells = assay: Cytotoxicity to cells in the anti-HIV assay; format: cell-based; settings: toxic to cells in anti-HIV assay
[4] = tested on: Nrf2-ARE signaling pathway in HepG2-ARE-Luc cells; assay: ARE-Luciferase reporter assay for Nrf2 activation in HepG2 cell line; format: cell-based; settings: Figure 5B at 10 μM
Outline: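 HepG2 cells stably carrying an ARE-driven firefly luciferase reporter, seeded at 10,000 cells/well in complete medium (384-well). Test compounds given as a 7-concentration series for 18 h at 37 °C, 5% CO2. Controls were TBHQ and sulforaphane (positive) and DMSO vehicle. Luminescence was read after Steady-Glo for 30 min. Fold induction was taken as treated/vehicle ×100, with vehicle set at 100%; n=2.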

HepG2 cell line = assay: Compound cytotoxicity in ARE assay in HepG2 cell line; format: cell-based
[5] = tested on: CXCR4-dependent NL4-3 virus; assay: Anti-HIV TZM-bl assay, NL4-3 virus; format: cell-based, HIV-1; settings: concentration not stated (any one concentration, Figure 6)
Outline: (§2)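 TZM-bl cells (HeLa-derived; CD4, CCR5 and CXCR4; Tat-driven luciferase) kept in DMEM with 10% heat-inactivated FBS and gentamicin. Cells seeded at 5000/well onto test compound, then given virus with 8 μg/ml DEAE-dextran. Inoculum was 150,000 RLU equivalents for NL4-3 and 20,000 for BaL.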

CCR5-dependent BaL virus = assay: Anti-HIV TZM-bl assay, BaL virus; format: cell-based, HIV-1; settings: concentration not stated (any one concentration, Figure 6)
Outline: as §2

Molecule `Oc1cc(O)c2c(c1)O[C@H](c1ccc(O)c(O)c1)[C@H](O)C2` [(-)-Epicatechin] has an inhibition at 300 µM ([1]; Staphylococcus aureus, ATCC29213, read-out: Inhibition against S. aureus) greater than 50%.
With `OC[C@H]1O[C@@H](Oc2cc3c(O[C@@H]4O[C@H](CO)[C@@H](O)[C@H](O)[C@H]4O)cc(O)cc3[o+]c2-c2ccc(O)c(O)c2)[C@H](O)[C@@H](O)[C@@H]1O` [Cyanidin 3,5-O-diglucoside] the “Total antioxidant capacity (TAC) relative to Trolox” value [2] was “greater than 5 fold”.
With `OC[C@H]1O[C@@H](Oc2cc3c(O)cc(O)cc3[o+]c2-c2ccc(O)c(O)c2)[C@H](O)[C@@H](O)[C@H]1O` [Cyanidin 3-O-galactoside] the “Total antioxidant capacity (TAC) relative to Trolox” value [2] was “greater than 5 fold”.
In the case of `OC[C@H]1O[C@@H](Oc2cc3c(O)cc(O)cc3[o+]c2-c2ccc(O)c(O)c2)[C@H](O)[C@@H](O)[C@@H]1O` [Cyanidin 3-O-glucoside], the “Total antioxidant capacity (TAC) relative to Trolox” value [2] is reported as “greater than 5 fold” and the “Inhibition of growth of S. aureus” value [1] is reported as “more than 50%”.
For `C[C@@H]1O[C@@H](OC[C@H]2O[C@@H](Oc3cc4c(O)cc(O)cc4[o+]c3-c3ccc(O)c(O)c3)[C@H](O)[C@@H](O)[C@@H]2O)[C@H](O)[C@H](O)[C@H]1O` [Cyanidin 3-O-rutinoside], the “Total antioxidant capacity (TAC) relative to Trolox” value [2] was “greater than 5 fold”, the “Inhibition of growth of S. aureus” value [1] was “more than 50%” and the “Inhibition of M. smegmatis” value (Mycobacterium smegmatis) was “more than 50%”.
For `OC[C@H]1O[C@@H](Oc2cc3c(O)cc(O)cc3[o+]c2-c2ccc(O)c(O)c2)[C@H](O[C@@H]2OC[C@@H](O)[C@H](O)[C@H]2O)[C@@H](O)[C@@H]1O` [Cyanidin 3-O-sambubioside], the “Total antioxidant capacity (TAC) relative to Trolox” value [2] was “greater than 5 fold”, the “Antibacterial activity against S. aureus” value [1] was “showed antibacterial activity” and the “Inhibition of M. smegmatis” value (Mycobacterium smegmatis) was “more than 50%”.
For `OC[C@H]1O[C@@H](O[C@H]2[C@H](Oc3cc4c(O)cc(O)cc4[o+]c3-c3ccc(O)c(O)c3)O[C@H](CO)[C@@H](O)[C@@H]2O)[C@H](O)[C@@H](O)[C@@H]1O` [Cyanidin 3-O-sophoroside], the “Total antioxidant capacity (TAC) relative to Trolox” value [2] was “greater than 5 fold”, the “Antibacterial activity against S. aureus” value [1] was “showed antibacterial activity” and the “Inhibition of growth of K. pneumoniae” value [3] was “more than 50%”.
In the case of `C[C@@H]1O[C@@H](OC[C@H]2O[C@@H](Oc3cc4c(O)cc(O)cc4[o+]c3-c3cc(O)c(O)c(O)c3)[C@H](O)[C@@H](O)[C@@H]2O)[C@H](O)[C@H](O)[C@H]1O` [Delphinidin 3-O-rutinoside], the “Total antioxidant capacity (TAC) relative to Trolox” value [2] is reported as “greater than 5 fold” and the “Inhibition of growth of S. aureus” value [1] is reported as “more than 50%”.
With `COc1cc(/C=C/C(=O)O)ccc1O` [Ferulic acid] the “Total antioxidant capacity (TAC) relative to Trolox” value [2] was “on the same range as Trolox”.
In the case of `O=C(O)c1cc(O)c(O)c(O)c1` [Gallic acid], the “Total antioxidant capacity (TAC) relative to Trolox” value [2] is reported as “greater than 5 fold” and the Cytotoxicity concentration (TZM-bl cells) is reported as 80.42 ± 0.57 µM.
With `O=c1c(O[C@@H]2O[C@H](CO)[C@H](O)[C@H](O)[C@H]2O)c(-c2ccc(O)c(O)c2)oc2cc(O)cc(O)c12` [Hyperoside (Quercetin 3-galactoside), Hyperoside (quercetin 3-galactoside)] the “Total antioxidant capacity (TAC) relative to Trolox” value [2] was “greater than 5 fold”.
For `COc1cc(-c2oc3cc(O)cc(O)c3c(=O)c2O[C@@H]2O[C@H](CO)[C@@H](O)[C@H](O)[C@H]2O)ccc1O` [Isorhamnetin 3-O-glucoside], the “Total antioxidant capacity (TAC) relative to Trolox” value [2] was “on the same range as Trolox”, the ARE activation [4] was “activated ARE activity” and the “Cytotoxicity to the cells in ARE assay” value (HepG2 cell line) was “non-cytotoxic to the cells”.
With `COc1cc(-c2oc3cc(O)cc(O)c3c(=O)c2O)ccc1O` [Isorhamnetin] the “Total antioxidant capacity (TAC) relative to Trolox” value [2] was “greater than 5 fold” and the Cytotoxicity concentration (TZM-bl cells) was 3.042 ± 0.27 µM.
In the case of `C[C@H]1O[C@H](OC[C@H]2O[C@@H](Oc3c(-c4ccc(O)cc4)oc4cc(O)cc(O)c4c3=O)[C@H](O)[C@@H](O)[C@@H]2O)[C@@H](O)[C@@H](O)[C@@H]1O` [Kaempferol 3-O-rutinoside], the “Total antioxidant capacity (TAC) relative to Trolox” value [2] is reported as “on the same range as Trolox”.
With `O=c1c(O[C@@H]2O[C@H](CO)[C@@H](O)[C@H](O)[C@H]2O)c(-c2ccc(O)cc2)oc2cc(O)cc(O)c12` [Kaempferol 3-glucoside, Kaempferol 3-glucoside (astragalin)] the “Total antioxidant capacity (TAC) relative to Trolox” value [2] was “on the same range as Trolox”.
With `O=c1c(O)c(-c2ccc(O)cc2)oc2cc(O)cc(O)c12` [Kaempferol] the ARE activation [4] was “activated ARE activity; also recorded: highest level of ARE activation”, the “Cytotoxicity to the cells in ARE assay” value (HepG2 cell line) was “non-cytotoxic to the cells” and the “Inhibition of HIV strain NL4-3” value [5] was “more than 65%”. The “Inhibition of HIV strain BaL” value (CCR5-dependent BaL virus) was “didn’t significantly inhibit” and the Cytotoxicity concentration (TZM-bl cells) was 11.00 ± 0.62 µM.
With `O=c1cc(-c2ccc(O)c(O)c2)oc2cc(O)cc(O)c12` [Luteolin] the ARE activation [4] was “activated ARE activity”, the “Inhibition of HIV strain NL4-3” value [5] was “more than 90%” and the “Inhibition of HIV strain BaL” value (CCR5-dependent BaL virus) was “more than 90%”. It also gave a Cytotoxicity concentration (TZM-bl cells) of 4.28 ± 0.45 µM.
For `O=c1c(O)c(-c2cc(O)c(O)c(O)c2)oc2cc(O)cc(O)c12` [Myricetin], the “Total antioxidant capacity (TAC) relative to Trolox” value [2] was “greater than 5 fold” and the Cytotoxicity concentration (TZM-bl cells) was “higher than 100 μM”.
For `O=C1C[C@@H](c2ccc(O)cc2)Oc2cc(O)cc(O)c21` [Naringenin], the “Total antioxidant capacity (TAC) relative to Trolox” value [2] was “on the same range as Trolox”, the ARE activation [4] was “activated ARE activity” and the “Cytotoxicity to the cells in ARE assay” value (HepG2 cell line) was “non-cytotoxic to cells”.
For `O=C(/C=C/c1ccc(O)c(O)c1)O[C@@H]1C[C@@](O)(C(=O)O)C[C@@H](O)[C@@H]1O` [Neochlorogenic acid (3-caffeoylquinic acid)], the “Total antioxidant capacity (TAC) relative to Trolox” value [2] was “greater than 5 fold”.
With `OC[C@H]1O[C@@H](Oc2cc3c(O)cc(O)cc3[o+]c2-c2ccc(O)cc2)[C@H](O)[C@@H](O)[C@@H]1O` [Pelargonidin 3-O-glucoside] the “Antibacterial activity against S. aureus” value [1] was “showed antibacterial activity” and the “Inhibition of growth of K. pneumoniae” value [3] was “more than 50%”.
With `COc1cc(-c2[o+]c3cc(O)cc(O)c3cc2O[C@@H]2O[C@H](CO)[C@@H](O)[C@H](O)[C@H]2O)ccc1O` [Peonidin 3-O-glucoside] the “Antibacterial activity against S. aureus” value [1] was “showed antibacterial activity” and the “Inhibition of growth of K. pneumoniae” value [3] was “more than 50%”.
In the case of `O=c1c(O[C@@H]2O[C@H](CO)[C@@H](O)[C@H](O)[C@H]2O)c(-c2ccc(O)c(O)c2)oc2cc(O)cc(O)c12` [Quercetin-3-β-D-glucoside (hirsutrin), Quercetin-3-β-D-glucoside], the “Total antioxidant capacity (TAC) relative to Trolox” value [2] is reported as “greater than 5 fold”.
For `O=c1c(O)c(-c2ccc(O)c(O)c2)oc2cc(O)cc(O)c12` [Quercetin], the “Total antioxidant capacity (TAC) relative to Trolox” value [2] was “greater than 5 fold”, the ARE activation [4] was “activated ARE activity” and the “Cytotoxicity to the cells in ARE assay” value (HepG2 cell line) was “non-cytotoxic to the cells”. For the same molecule, the “Inhibition of HIV strain NL4-3” value [5] was “more than 65%”, the “Inhibition of HIV strain BaL” value (CCR5-dependent BaL virus) was “didn’t significantly inhibit” and the Cytotoxicity concentration (TZM-bl cells) was 26.41 ± 3.91 µM. The “Antibacterial activity against S. aureus” value [1] was “showed antibacterial activity”.
In the case of `O=C(O)C=Cc1ccc(O)cc1` [p-Coumaric acid], the “Total antioxidant capacity (TAC) relative to Trolox” value [2] is reported as “on the same range as Trolox”.
